From ChEMBL document CHEMBL1128308, “Synthesis and antiinflammatory activity of certain 5,6,7,8-tetrahydroquinolines and related compounds” (J Med Chem, 1995) come the findings set out here.

For experiment [1], the species on record is Rattus norvegicus. In words: Anti-inflammatory activity by rat acute gastric irritation assay, activity is expressed as Ulcerogenic dose (UD50). The class given is functional, Stomach. The procedure, abridged:
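Male Sprague-Dawley rats (190-220 g) were fasted for 18 h, then given compound in 0.5% Tween 80 by gastric intubation at 1 mL/100 g, with groups of 8 scored blind. At 4 h, gastric irritation was scored 0-3: 0 none, 1 redness, 2 ≤5 lesions, 3 >5 lesions. The ulcerogenic dose is the dose at which 50% of rats had at least one lesion.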

The target of experiment [2] is T1, Polyunsaturated fatty acid 5-lipoxygenase (Rattus norvegicus) (UniProt P12527).
T1 sequence (whole entry): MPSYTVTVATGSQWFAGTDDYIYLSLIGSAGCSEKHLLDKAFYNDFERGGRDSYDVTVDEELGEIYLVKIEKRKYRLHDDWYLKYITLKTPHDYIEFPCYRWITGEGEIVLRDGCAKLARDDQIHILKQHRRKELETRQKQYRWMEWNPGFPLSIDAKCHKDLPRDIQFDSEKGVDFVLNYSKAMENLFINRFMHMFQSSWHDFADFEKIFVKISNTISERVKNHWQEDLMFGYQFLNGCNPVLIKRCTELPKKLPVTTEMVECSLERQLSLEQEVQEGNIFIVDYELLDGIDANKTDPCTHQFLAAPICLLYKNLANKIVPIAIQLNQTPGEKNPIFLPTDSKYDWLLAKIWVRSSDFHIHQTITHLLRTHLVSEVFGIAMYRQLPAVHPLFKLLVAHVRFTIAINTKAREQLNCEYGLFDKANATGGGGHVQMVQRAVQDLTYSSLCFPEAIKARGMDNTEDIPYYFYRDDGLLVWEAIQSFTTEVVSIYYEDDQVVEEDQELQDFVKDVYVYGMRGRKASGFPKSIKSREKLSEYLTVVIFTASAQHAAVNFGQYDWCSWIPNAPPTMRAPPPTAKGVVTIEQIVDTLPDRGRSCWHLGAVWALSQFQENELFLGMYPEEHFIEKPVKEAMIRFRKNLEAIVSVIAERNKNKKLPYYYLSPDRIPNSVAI

Experiment [3] has as its target T1, Polyunsaturated fatty acid 5-lipoxygenase (Rattus norvegicus). This is another data set of the same source.
Experiment [4] is filed under the species Rattus norvegicus. Briefly: Anti-inflammatory activity by rat adjuvant Arthritis assay..
For experiment [5], the system named is Rattus norvegicus. In words: Anti-inflammatory activity by rat carrageenan edema assay. (3h edema). The class given is functional. The procedure, abridged: (§1)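 Groups of six male Sprague-Dawley rats (150-165 g) were dosed po in 0.5% methyl cellulose. One hour later, 0.1 mL of 1% carrageenan was injected subplantar into the right hind paw. Edema was taken as the 3 h paw volume minus the zero-time volume and expressed as percent change versus vehicle; screening dose was 50 mg/kg po.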
A general note: Carrageenan injected into the paw causes an acute inflammation.

The target of experiment [6] is T1, Polyunsaturated fatty acid 5-lipoxygenase (Rattus norvegicus). This is another data set of the same source.
Experiment [7] shares this target. Briefly: Inhibition of 5-lipoxygenase pathway in rat polymorphonuclear assay (inhibition of 5-HETE formation). The essentials:
(§2)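 Rat polymorphonuclear leucocytes at 10^7 cells/mL in HBSS (Mg2+, Ca2+, 10 mM cysteine) were preincubated with compound, added in DMSO, for 10 min at 37 °C with shaking. Radiolabeled eicosanoids (5-HETE for the 5-LO pathway, TXB2 for the CO pathway) were separated by HPLC and detected with an in-line radioactivity detector. Results are given as percent change at 10 µM or 50 µM.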

Experiment [8] shares this target. In words: Inhibition of 5-lipoxygenase pathway in rat polymorphonuclear assay, by ability to inhibit formation of LTB4 AT 10 uM.
Experiment [9] deals with T2, Polyunsaturated fatty acid 5-lipoxygenase (Rattus norvegicus, UniProt P12527).
T2 sequence (P12527 whole entry): T1 sequence (whole entry)
Briefly: 5-lipoxygenase inhibitory activity against rat polymorphonuclear leucocytes from female wistar rat, by using 5-HETE. The essentials: as §2

In experiment [10] the target is T2, Polyunsaturated fatty acid 5-lipoxygenase. In words: 5-lipoxygenase inhibitory activity against rat polymorphonuclear leucocytes from female wistar rat, by using LTB4.
For experiment [11], the target named is T3, Cyclooxygenase (Rattus norvegicus, UniProt P35355+Q63921).
T3 sequence (P35355 whole entry): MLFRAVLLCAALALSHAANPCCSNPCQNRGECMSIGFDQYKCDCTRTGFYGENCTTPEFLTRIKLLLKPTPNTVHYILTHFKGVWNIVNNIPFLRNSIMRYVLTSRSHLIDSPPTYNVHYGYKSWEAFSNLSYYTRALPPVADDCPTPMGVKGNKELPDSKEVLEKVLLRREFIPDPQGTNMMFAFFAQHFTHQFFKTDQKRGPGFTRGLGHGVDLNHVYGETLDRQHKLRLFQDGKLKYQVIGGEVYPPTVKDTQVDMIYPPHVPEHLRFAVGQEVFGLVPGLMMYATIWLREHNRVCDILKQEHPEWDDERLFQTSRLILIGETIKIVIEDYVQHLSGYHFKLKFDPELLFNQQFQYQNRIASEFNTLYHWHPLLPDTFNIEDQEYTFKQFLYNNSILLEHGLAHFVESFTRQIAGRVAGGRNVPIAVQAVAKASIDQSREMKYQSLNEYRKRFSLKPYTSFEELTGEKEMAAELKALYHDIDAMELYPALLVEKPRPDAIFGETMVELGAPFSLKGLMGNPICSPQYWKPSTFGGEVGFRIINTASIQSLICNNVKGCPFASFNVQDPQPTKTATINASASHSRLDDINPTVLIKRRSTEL
T3 sequence (Q63921 whole entry): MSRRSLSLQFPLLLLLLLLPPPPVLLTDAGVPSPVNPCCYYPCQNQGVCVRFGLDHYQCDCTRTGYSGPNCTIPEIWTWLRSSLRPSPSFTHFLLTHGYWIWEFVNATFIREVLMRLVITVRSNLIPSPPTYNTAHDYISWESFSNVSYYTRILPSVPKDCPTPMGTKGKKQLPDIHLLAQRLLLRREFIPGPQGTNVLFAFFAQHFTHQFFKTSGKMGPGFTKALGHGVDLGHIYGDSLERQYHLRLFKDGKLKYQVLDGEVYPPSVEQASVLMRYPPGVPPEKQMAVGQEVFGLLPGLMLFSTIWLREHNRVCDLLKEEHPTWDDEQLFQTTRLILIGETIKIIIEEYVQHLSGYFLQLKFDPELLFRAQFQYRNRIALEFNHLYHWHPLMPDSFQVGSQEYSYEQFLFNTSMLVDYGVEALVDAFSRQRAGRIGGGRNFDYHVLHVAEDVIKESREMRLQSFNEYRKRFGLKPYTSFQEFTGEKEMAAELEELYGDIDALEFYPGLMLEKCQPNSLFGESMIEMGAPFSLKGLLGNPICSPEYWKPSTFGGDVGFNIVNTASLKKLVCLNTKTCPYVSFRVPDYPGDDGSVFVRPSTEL
In words: Prostaglandin G/H synthase Inhibitory activity against rat polymorphonuclear leucocytes from female wistar rat, by using PGE-2.

In experiment [12] the target is T3, Cyclooxygenase. In words: Prostaglandin G/H synthase Inhibitory activity against rat polymorphonuclear leucocytes from female wistar rat, by using TXB2. The essentials: as §2
The subject of experiment [13] is Rattus norvegicus. In words: Antiinflammatory activity by rat Carrageenan edema assay at 50 mg/kg peroral administration (3h edema). The class given is functional. The note with it: route oral. The essentials:
as §1

In experiment [14] the test system is Rattus norvegicus. In words: Anti-inflammatory activity by rat carrageenan edema assay (3h edema). In kind it is functional. The essentials:
as §1

The species entered for experiment [15] is Rattus norvegicus. In words: Anti-inflammatory activity by rat adjuvant Arthritis assay (uninjected paw at day 16).
For experiment [16], the system named is Rattus norvegicus. In words: Antiinflammatory activity by rat adjuvant arthritis assay at 30 mg/kg peroral administration (uninjected paw at day 16). The conditions noted are these: route oral.

One may read the IC50 as the concentration at which inhibition is half-maximal. The low end stands for greater potency in that assay, the high end for weaker potency in that assay. Broadly, the ED50 is the dose that gives a 50% effect, or the effect in half of the subjects.

Where only a bound is given, the exact number is not on record here.

`CC(C)Cc1ccc(C(C)C(=O)O)cc1` (stereo not drawn) [IBUPROFEN] had a UD50 in the experiment filed under Rattus norvegicus [1] of 42 mg/kg. Further, the IC50 in experiment [2] and in experiment [3] was greater than 50 µM throughout. Further, in the experiment filed under Rattus norvegicus [4], the ED50 was found to be 95 mg/kg.

Take `NC1=NN(c2cccc(C(F)(F)F)c2)CC1` [BW-755C]: the ED50 with Rattus norvegicus [5] came out at 72 mg/kg; in the experiment listed under Rattus norvegicus [4], 38 mg/kg. Further, the values for the IC50 in experiment [6] and in [3] were 10 µM and 11 µM, respectively.

For `Cc1ccc(C(O)c2nc3c(cc2C)CCCCC3)cc1` (stereo not drawn), the Change is -49% in experiment [7], -43% in [8], -58% in the experiment on Rattus norvegicus [13] and -49% in the experiment on Rattus norvegicus [16]. Further, the IC50 was 27 µM in experiment [9], 14 µM in experiment [10], greater than 50 µM at Cyclooxygenase [11] and 33 µM against Cyclooxygenase [12]. In addition, the median effective dose (ED50) in the experiment on Rattus norvegicus [14] amounted to 40 mg/kg; in the experiment listed under Rattus norvegicus [15] it was 30 mg/kg.
